NOD2 RIPK2 PPI – blocks binding of human NOD2 to RIPK2. O43353. CHO BLA complementation NOD2-RIPK2, CCF4 ratio. inhibition, % at 4.98 µM. 360,000 compounds, 0.38% hits. AID 624267; in the data active = inhibition above about 21%;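 also: 0% = vehicle only and 100% = reference blocker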
TLR4 MyD88 comp – blocks binding of human TLR4 to MyD88; 200,000 compounds, 0.18% hits; HeLa CL3-4 TLR4/MyD88 BLA complementation, FRET ratio; inhibition, % at 8.4 µM; AID 861; in the data active = inhibition above about 25%;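 also: 0% = vehicle and 100% = reference inhibitor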
MC4R ag barr – human MC4R agonism via beta-arrestin | activation, % at 8.9 µM | AID 540308 | 360,000 compounds, 0.98% hits | U2OS MC4R beta-arrestin complementation, luminescence; percent of melanotan II response, DMSO zero | P32245;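 active = activation above a per-plate cutoff, the mean activation of sample wells on that plate plus 3 SD, cut at about 8% in these data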
NTR1 agonist – activates human neurotensin receptor 1 | NTR1-U2OS beta-arrestin-GFP spot imaging, agonist mode | activation, % at 20 µM | P30989 | 330,000 compounds, 0.17% hits;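 active = activation at or above 40% of the spot to cytoplasm intensity ratio, with at least 20 cells analyzed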;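 also: 0% = DMSO without peptide and 100% = 100 nM NTR1 peptide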
Target sequence (P30989 whole entry, looked up): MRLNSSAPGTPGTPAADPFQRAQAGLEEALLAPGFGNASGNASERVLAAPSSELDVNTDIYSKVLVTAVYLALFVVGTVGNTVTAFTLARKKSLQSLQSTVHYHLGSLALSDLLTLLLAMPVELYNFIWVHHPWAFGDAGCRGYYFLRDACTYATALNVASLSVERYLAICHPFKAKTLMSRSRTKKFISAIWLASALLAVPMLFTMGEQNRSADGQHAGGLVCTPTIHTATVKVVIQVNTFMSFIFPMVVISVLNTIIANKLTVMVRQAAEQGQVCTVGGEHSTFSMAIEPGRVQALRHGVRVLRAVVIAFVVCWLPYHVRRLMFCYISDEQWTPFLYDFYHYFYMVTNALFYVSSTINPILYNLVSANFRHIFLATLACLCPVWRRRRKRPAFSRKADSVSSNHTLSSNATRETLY
MC4R antag cAMP – human MC4R antagonism in cAMP assay | MC4R-expressing cells, MTII-stimulated cAMP, LANCE TR-FRET | inhibition, % at 6.5 µM | 360,000 compounds, 0.48% hits | AID 540295;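 active = inhibition above its plate's cutoff, the mean of tested wells on that plate plus 3 SD, cut at about 29% in these data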;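 also: 0% = Melanotan II alone and 100% = Melanotan II plus saturating MCL0020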
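Material: human MC4R-expressing U2OS cells. Probe or stimulus: Melanotan II challenge. Dosing: 6.5 µM single dose. Times: 30-min compound, 1-h challenge, 1-h detection, room temperature. Technique: TR-FRET with Eu-cAMP and labeled anti-cAMP, 671 nm. Replication: singlicate.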
TLR9-MyD88 block – TLR9-MyD88 interaction inhibition; Q9NR96+Q99836; CHO BLA complementation TLR9-MyD88, CCF4 FRET ratio; inhibition, % at 4.98 µM; AID 504734; 340,000 compounds, 0.21% hits;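 active = inhibition above the mean over all tested compounds plus 3 SD, cut at about 21% in these data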;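 also: 0% = DMSO only wells and 100% = clavulanate BLA inhibitor control wells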
MC4R barr ag – human MC4R beta-arrestin agonism confirmation; shares compounds with MC4R ag barr; U2OS MC4R beta-arrestin recruitment, luminescence; scaled DMSO 0%, Melanotan II 100%; activation, % at 8.9 µM; 2,400 compounds, 31% hits; AID 602192;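 active = mean activation across replicates above the hit cutoff set in the earlier primary screen, cut at about 8% in these data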
MOR DOR agonist – counter-screen for MC4R agonists: agonists of mu-delta opioid heterodimer. shares compounds with MC4R ag barr. U2OS PathHunter beta-arrestin, beta-gal luminescence; percent of deltorphin B response, DMSO zero. activation, % at 9.2 µM. 2,400 compounds, 5.8% hits;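 active = mean activation across replicates exceeds the hit threshold derived in the earlier primary screen, cut at about 18% in these data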;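 also: 100% = deltorphin B at 0.9 µM final and 0% = DMSO alone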
* = called active by the depositor; · = not tested or not shown. This is a sample that favours compounds with a hit; in the whole collection about 1.9% have one here.

SMILES | NOD2 RIPK2 PPI | TLR4 MyD88 comp | MC4R ag barr | NTR1 agonist | MC4R antag cAMP | TLR9-MyD88 block | MC4R barr ag | MOR DOR agonist
O=C(CCCc1nc2ccccc2s1)Nc1ccccc1 | -1 | 8 | -3 | 2 | -1 | 12 | · | ·
CCOCCCNC(=O)/C(C#N)=C/c1ccc(-c2ccc(S(=O)(=O)N3CCOCC3)cc2)o1 | 6 | -4 | -3 | -1 | -6 | 0 | · | ·
O=C(Nc1ccc(F)cc1F)C1CCN(S(=O)(=O)c2cccnc2)CC1 | -6 | · | -1 | 1 | 3 | 7 | · | ·
Cc1cccc(-n2nnnc2SCC(=O)c2cc(C)n(Cc3ccco3)c2C)c1 | -5 | -11 | 27* | 12 | 6 | 1 | 16* | 4
CNc1nc(SC)n(C)c(=O)c1N=O | · | · | · | 0 | · | · | · | ·
Cc1ccc(NC(=O)CCC(=O)NNC(=O)COc2ccc([N+](=O)[O-])cc2)c(C)c1 | 2 | · | -2 | -1 | 10 | 2 | · | ·
CN(C)CCN(C(=O)/C=C/c1cccs1)c1nc2c(F)cc(F)cc2s1 | -3 | -12 | 21* | 10 | 8 | 8 | 5 | 14
CC(C)CN(C1CCS(=O)(=O)C1)S(=O)(=O)c1ccc(C(C)C)cc1 (stereo not drawn) | 4 | · | -1 | -1 | 0 | -3 | · | ·
Cc1ccc(-c2cc(C(=O)NC3CCCCC3)no2)cc1 | -4 | · | -1 | -1 | 3 | -3 | · | ·
CN(C)CCCN(C(=O)CCc1ccccc1)c1nc2ccc(Cl)cc2s1 | 3 | 3 | 11* | 7 | -4 | 3 | 31* | 16
Cc1cc(NC(=O)COc2ccc3oc4ccccc4c3c2)no1 | 5 | 5 | 10* | 0 | 3 | 0 | 1 | 2
CCN1C(=O)N/C(=C/c2ccc(C)o2)C1=O | 3 | 9 | 1 | -1 | -4 | 6 | · | ·
O=[N+]([O-])c1nn(-c2ccccc2)[n+]([O-])c1N1CCN(c2ccccc2)CC1 | 7 | 9 | -2 | 1 | 12 | -7 | · | ·
COc1ccc(CN(C)C(=O)/C=C/[C@H]2O[C@@H](n3cnc4c(N)ncnc43)[C@H](O)[C@@H]2O)cc1OC | -9 | · | · | · | · | · | · | ·
O=C(COC(=O)/C=C/c1cccs1)Nc1nc(-c2ccccc2)cs1 | 6 | -3 | 32* | 5 | 18 | -4 | 5 | 7
COc1ccc(C(=O)NC(=S)Nc2ccc3c4c(cccc24)CC3)cc1OC | 2 | -19 | 13* | 8 | -4 | 0 | 7 | 2
Cc1cccc(C)c1OCc1cc(C(=O)NCC2CCCCC2)no1 | -2 | · | 11* | 2 | -2 | -8 | 3 | 3
O=C(COC(=O)c1ccccc1Nc1ccccc1)NCc1ccccc1 | -1 | 3 | 25* | 10 | -4 | 9 | 0 | 7
COc1ccc(NC(=O)/C(C#N)=C/c2ccc[nH]2)c(OC)c1 | -5 | · | 10* | 0 | -3 | 3 | -2 | 12
CC1CCN(S(=O)(=O)c2ccc(C(=O)OCc3ccc4c(c3)OCO4)cc2)CC1 | -7 | 3 | 12* | 8 | 8 | -10 | 7 | 3
CCOC(=O)c1ccc(NC(=O)CSc2nnc(COc3ccccc3)n2C)cc1 | -19 | -3 | 11* | 2 | -3 | -11 | 0 | 7
CCOC(=O)N1CCN(C(=O)c2cc3n(n2)C(C(F)(F)F)CC(c2ccc4c(c2)OCO4)N3)CC1 (stereo not drawn) | -2 | · | -2 | 0 | 10 | 6 | · | ·
O=C1NC[C@@H](CCCCN2C[C@H](Cc3ccc(O)cc3)N(CC3CCCCC3)C(=O)C2=O)N(CCC2CCCCC2)C1=O | -4 | · | · | · | · | · | · | ·
COc1ccc(-c2n[nH]c(=S)n2/N=C/C=C/c2ccccc2OC)cc1 | -5 | -19 | 11* | 6 | -4 | -2 | -1 | 7
CNC(=S)N/N=C/c1c(C)nn(-c2cccc(Cl)c2)c1Cl | -6 | 3 | 22* | 3 | -1 | 5 | 3 | 5
SMILES | NOD2 RIPK2 PPI | TLR4 MyD88 comp | MC4R ag barr | NTR1 agonist | MC4R antag cAMP | TLR9-MyD88 block | MC4R barr ag | MOR DOR agonist
N#Cc1c(-c2ccccc2)c(C#N)c2nc3ccccc3n2c1N | -2 | -22 | 11* | 8 | 8 | -3 | 1 | 4
Cc1ncsc1C(=O)N1N=C2/C(=C/c3ccccc3)CCCC2C1c1ccccc1 (stereo not drawn) | 3 | -10 | 3 | 12 | 7 | -5 | · | ·
CN(C)S(=O)(=O)c1ccc(N2CCCC2)c(C(=O)OCC(=O)NC2(C#N)CCCCC2)c1 | 5 | · | -2 | 0 | 16 | 3 | · | ·
CCOC(=O)C1(C)CCN1C(=O)c1ccccc1C(F)(F)F (stereo not drawn) | -7 | · | 0 | · | 2 | · | · | ·
Cc1ccc(OCC(=O)Nc2ccc3c4c(cccc24)CC3)c(C)c1 | -6 | 11 | 7 | 7 | -6 | -6 | · | ·
COc1cccc(-c2cnc3c(NC=O)cc(-c4cccc(C(=O)N(C)C)c4)cn23)c1 | -9 | · | 31* | · | -11 | · | 21* | 1
CCCc1cc(=O)oc2cc(OC3CCCCC3=O)ccc12 (stereo not drawn) | -2 | · | -1 | 0 | 3 | 0 | · | ·
COc1ccc(-c2nc(NC(=O)c3n[nH]c(=O)c4ccccc34)sc2C)cc1 | 4 | 0 | 14* | 6 | 5 | 2 | 6 | 4
O/N=C/c1cn(-c2ccccc2)nc1-c1ccccc1 | -6 | · | 3 | · | -2 | -10 | · | ·
CC(C)CNC(=O)C1(C)CCCN1C(=O)Cc1cccc2ccccc12 (stereo not drawn) | -9 | · | 1 | · | 0 | · | · | ·
COc1ccc(N(CCC#N)S(=O)(=O)c2cccc3nsnc23)cc1 | -2 | -5 | -1 | 1 | -8 | -3 | · | ·
CN(Cc1ccccc1Cl)C(=O)CCNC(=O)c1ccco1 | -5 | · | -2 | -1 | 9 | -11 | · | ·
CCC(CC)C(=O)Nc1nnc(SCC(=O)NC2CC2)s1 | 6 | · | 0 | 0 | 4 | 7 | · | ·
O=C(CNC(=O)C1CCCCC1)OC(C(=O)c1ccccc1)c1ccccc1 (stereo not drawn) | 2 | · | 0 | -1 | 14 | -9 | · | ·
COc1ccc(OCC(=O)Nc2cccc(NC(=O)COc3ccc(OC)cc3)n2)cc1 | -3 | -15 | 13* | 4 | 1 | 6 | 5 | 26*
CCOC(=O)c1c(C)[nH]c(C(=O)CSc2ccc(Cl)cc2)c1C | -6 | 1 | 25* | 2 | -4 | 1 | 16* | 6
